Assay results from different studies.
Each line is one published result; the experiments were not run side by side.
CDK7 with cyclin H: Cyclin-dependent kinase 7, with cyclin H (CDK7, Homo sapiens, UniProt P50613)
PDE4D: 3',5'-cyclic-AMP phosphodiesterase 4D (PDE4D, Homo sapiens, UniProt Q08499)
F2: Prothrombin (F2, Homo sapiens, UniProt P00734)
PPP3CA: Protein phosphatase 3 catalytic subunit alpha (PPP3CA, Homo sapiens, UniProt Q08209)

CC(C)(C)[C@]1(O)CC2OC(=O)CC23C(=O)OC2OC(=O)[C@H](O)C231 (some centres unmarked)
inhibition (CDK7 with cyclin H; enzyme activity, inhibitor, ADP detection; 10 µM): 2.1%

C#Cc1n[nH]c2c(-c3cn([C@@H](C)c4ccccn4)c(=O)[nH]c3=O)cc(F)cc12
inhibition (Serine/threonine-protein kinase PAK 2 (PAK2, Homo sapiens, UniProt Q13177); enzyme activity, inhibitor; 0.1 µM): 4.1%

COc1cc2c(cc1OC)[C@@]13CCN4CC5=CCO[C@H]6CC(=O)N2[C@H]1[C@H]6[C@H]5C[C@H]43
inhibition (CDK7 with cyclin H; enzyme activity, inhibitor, ADP detection; 10 µM): 28.4%

C[C@@H]1CCO[C@H]2Cn3cc(C(=O)NCc4ccc(F)cc4F)c(=O)c(O)c3C(=O)N12
inhibition (Gag-Pol polyprotein, integrase (gag-pol, Human immunodeficiency virus type 1 group M subtype B, UniProt P04585); enzyme activity, inhibitor; 50 nM): > 50%

COc1cc(CNC(=O)CCCC/C=C/C(C)C)ccc1O
inhibition (CDK7 with cyclin H; enzyme activity, inhibitor, ADP detection; 10 µM): 31.4%

O=c1c(O)c(-c2ccc(O)c(O)c2)oc2cc(O)cc(O)c12
inhibition (PDE4D; enzyme activity, inhibitor, radiometric; 5 µM): 75.2%

COc1cc(Nc2ncc(F)c(Nc3ccc4c(n3)NC(=O)C(C)(C)O4)n2)cc(OC)c1OC
inhibition (Mitogen-activated protein kinase 7 (MAPK7, Homo sapiens, UniProt Q13164); binding, competition with immobilised ligand; 10 µM): 19%

Cn1cc(-c2cc(F)cc(N3CCn4c(cc5c4CCCC5)C3=O)c2CO)cc(Nc2ccc(N3CCN(C4COC4)CC3)cn2)c1=O
inhibition (Protein kinase C gamma type (PRKCG, Homo sapiens, UniProt P05129); enzyme activity, inhibitor; 0.1 µM): 12%

O=C(/C=C/c1ccc(O)cc1)c1ccc(O)cc1O
inhibition (PDE4D; enzyme activity, inhibitor, radiometric; 5 µM): -6.18%

COc1ccc(CC2NCCc3cc(OC)c(OC)cc32)cc1OC (centres unmarked)
inhibition (CDK7 with cyclin H; enzyme activity, inhibitor, ADP detection; 10 µM): 22.5%

COc1cc(O)ccc1/C=C/C(=O)c1ccc(O)cc1
inhibition (PDE4D; enzyme activity, inhibitor, radiometric; 50 µM): 62.8%

COc1ccc(Cc2nccc3cc(OC)c(OC)cc23)cc1OC
inhibition (CDK7 with cyclin H; enzyme activity, inhibitor, ADP detection; 10 µM): -1.4%

O=C(Nc1cccnn1)N1CCN([C@@H]2CCOc3cc(C(F)(F)F)ccc32)CC1
inhibition (Bombesin receptor subtype-3 (BRS3, Homo sapiens, UniProt P32247); cell-free assay; 20 µM): 37%

N=C(N)Nc1ccc(C(=O)Nc2ccc3c(c2)B(O)OC3)cc1
inhibition (F2; enzyme activity, inhibitor; 50 µM): 10.7%

C=C[C@H]1C[N@@]2CC[C@H]1C[C@@H]2[C@@H](O)c1ccnc2ccccc12
inhibition (CDK7 with cyclin H; enzyme activity, inhibitor, ADP detection; 10 µM): 12.9%

O=C(Nc1ccc2c(c1)B(O)OC2)c1cccc(OCc2ccc(Cl)cc2)c1
inhibition (F2; enzyme activity, inhibitor; 50 µM): 13.7%

CC(C)=CCc1cc(-c2coc3cc(O)cc(O)c3c2=O)cc(O)c1O
inhibition (PDE4D; enzyme activity, inhibitor, radiometric; 5 µM): 84.6%

C#Cc1n[nH]c2c(-c3cn([C@@H](C)c4ccccc4)c(=O)[nH]c3=O)cc(F)cc12
inhibition (Tyrosine-protein kinase SYK (SYK, Homo sapiens, UniProt P43405); enzyme activity, inhibitor; 0.1 µM): 1.6%

COc1ccc(-c2coc3cc(O)ccc3c2=O)cc1
inhibition (PDE4D; enzyme activity, inhibitor, radiometric; 50 µM): 5.54%

CC(C)N1CCC[C@H]1CNC(=O)c1cn(C2CCCC2)c(=O)c2c1c1ccccc1n2C
inhibition (Prostaglandin E2 receptor EP4 subtype (PTGER4, Homo sapiens, UniProt P35408); ligand displacement, radioligand; 10 µM): 30%

C=CCc1ccc(O)c(-c2ccc(O)c(CC=C)c2)c1
inhibition (PDE4D; enzyme activity, inhibitor, radiometric; 50 µM): 25.6%

c1ccc(C(NCCNC(c2ccccc2)c2ccccc2)c2ccccc2)cc1
inhibition (PPP3CA; enzyme activity, inhibitor; 10 µM): 32%

C=CCc1ccc(O)c(-c2cc(CC=C)ccc2O)c1
inhibition (PDE4D; enzyme activity, inhibitor, radiometric; 50 µM): 42.7%

COc1c(-c2ccc3c(c2)OCO3)oc2c(ccc3occc32)c1=O
inhibition (CDK7 with cyclin H; enzyme activity, inhibitor, ADP detection; 10 µM): 30.4%

C[C@H](C(=O)N[C@H]1COc2ccccc2[C@@H]1S(C)(=O)=O)c1ccc(F)cc1
inhibition (PPP3CA; enzyme activity, inhibitor; 10 µM): 8%

Cc1cc(O)c2c(c1)C(=O)c1cc(O)cc(O)c1C2=O
inhibition (PDE4D; enzyme activity, inhibitor, radiometric; 50 µM): 45.4%
